In the RNAGym collection of RNA variant scans (doi:10.1126/science.aae0568):
Fewer inactive variants are shown than the library holds.

B1: tRNA (parent)
chain: GUUCCGUUGGCGUAAUGGUAACGCGUCUCCCUCCUAAGGAGAAGACUGCGGGUUCGAGUCCCGUACGGAACG

Variants of: B1
Assay: yeast fitness relative to wild type (ratio to wild type); higher = fitter; tRNA-Arg(CCU), competitive growth, 37 C, YPD
Procedure, shortened: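 Variants of the tRNA-Arg(CCU) gene, chemically synthesised with a 3% per-site mutation rate at 69 sites, were placed at the native genomic locus in Saccharomyces cerevisiae. The pooled strains were competed in YPD at 37°C for 24 hours in six parallel replicates. Gene amplicons from the start population and from each end population were read by 100-nucleotide paired-end sequencing. Darwinian fitness relative to wild type came from changes in genotype frequencies; genotypes needed ≥ 100 starting reads, and estimates < 0.5 were set to 0.5.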

Point of comparison: C11U C34G A69C, yeast fitness 0.535. Against it:
- C11U G18C C31U — lower, ≤ 0.5
- C5U C22G C29G A69U — lower, ≤ 0.5
- C4A C22G C29U U35C — lower, ≤ 0.5
- U13A C27U C61A — higher, 0.619
- C11G G12A C27U A43G — lower, ≤ 0.5
- G18A A40G A70C — lower, ≤ 0.5
- A57U A65G — higher, 0.753
- C29U A42U A43U U54C C55G — lower, ≤ 0.5
- U3C C34A G44C C46U G51A — lower, ≤ 0.5
- A36U G48U C66A — lower, ≤ 0.5
- G17A A37C C55U — higher, 0.56
- G44A A57U C66U — higher, 0.547
- C30U C55A — higher, 0.667
- G44C A69C — higher, 0.85
- C24G U32C A42G — higher, 0.574
- C4G C11G G50A — lower, ≤ 0.5
- G6A C29A C55U — lower, 0.514
- C24G A37C C49U — lower, ≤ 0.5
- C27A G39C C55G A65U — lower, ≤ 0.5
- U35C — higher, 0.817
- U3C C31A C49A — lower, ≤ 0.5
- C11U A36C G68C — lower, ≤ 0.5
- A20C C22U C61G — lower, ≤ 0.5
- G9A A14U C29G C34A G63A — lower, ≤ 0.5
- U47C G48A — higher, 0.96
- A37U A65C — higher, 0.739
- G38C G41C A42G A65G — lower, 0.503
- U32G C33A U47A — lower, ≤ 0.5
- G9C A14C A15U G23A C34A G52C — lower, ≤ 0.5
- U7A G17A C29U — lower, ≤ 0.5
- A20G A65U G68C — higher, 0.556
- C29U A43C A69U — higher, 0.673
- A21C C29G C33A A42C C62A — lower, 0.52
- U26A C30U A42C C46U A65G — higher, 0.859
- U26A C49U A57U — lower, ≤ 0.5
- A37G G44C A57U G68C — lower, 0.512
- G9A C27A — higher, 0.955
- C4U C33U G50C — lower, ≤ 0.5
- C27U A42U A43U U47C — higher, 0.577
- G6U A70C — higher, 0.813
- G9A C27A A42C C49G G51C A65C — lower, ≤ 0.5
- U3C A42C A69C — higher, 0.978
- C5G A20G A65U — higher, 0.652
- C27A C31A G52A G58C — lower, ≤ 0.5
- C11A U13A C31G A65C — lower, ≤ 0.5
- G41A G52C C61U C62U — lower, ≤ 0.5
- G6C G51A G58A — higher, 0.652
- G6C U32C A36C — lower, ≤ 0.5
- C29A C33G C61U C66U — lower, ≤ 0.5
- U7G C27G U28G — lower, 0.531
- U47C A57C — lower, 0.524
- C5U C11G C22U C30G G58C C60G — lower, ≤ 0.5
- U16C G52A G56A — higher, 0.69
- C5U G39C C46U C49U G56A G68C — higher, 0.669
- G6A A43G — higher, 0.801
- G50C G56A G58A — higher, 0.64
- U2G G6A U13G C49U G56A A70G — lower, ≤ 0.5
- A21U C30A — higher, 0.757
- U32C G56A — higher, 1.07
- A43G G51A A69C — lower, ≤ 0.5
- A42G A65G — higher, 0.735
- A15G G48A A65C — higher, 0.686
- A20U C29A C30A — lower, ≤ 0.5
- U7A A20G G23A G44A G52C — lower, ≤ 0.5
- C27U C29G — higher, 0.58
- A36G G50A — higher, 0.898
- C4U G23C A36C C66U — lower, ≤ 0.5
- A36C G38C A45G G50C — lower, ≤ 0.5
- G23A C31G G52A — lower, ≤ 0.5
- C4U A20G C55U A65G — lower, ≤ 0.5
- C24G A36G A65U G68C — lower, ≤ 0.5
- G10A A21C C24A G63A A65C — lower, ≤ 0.5
- C27A G38C G51C A69U — lower, ≤ 0.5
- U26C C33G A36U A57U — lower, ≤ 0.5
- C5A U8G C27U A45G U53C — lower, ≤ 0.5
- U13G C46G — higher, 1.12
- A14G A21C C30G C55G — lower, 0.533
- U8C G12C A70C — higher, 0.686
- A15U G17C A45U C49G C55U A70U — lower, ≤ 0.5
- A37G C66U A69U — higher, 0.674
- U16C C34G G51A — lower, 0.534
- A21G G56A — higher, 1.08
